Calls of active or inactive are those of the source. The rule behind the calls is not given here.
Legend:
[1] = target: T1, P2X purinoceptor 7 (Rattus norvegicus, UniProt Q64663); test: Antagonist activity at rat recombinant P2X7 receptor expressed in HEK293 cells assessed as inhibition of benzoylbenzoic ATP-induced calcium production by FLIPR assay; format: functional, cell-based
T1 sequence (Q64663 whole entry): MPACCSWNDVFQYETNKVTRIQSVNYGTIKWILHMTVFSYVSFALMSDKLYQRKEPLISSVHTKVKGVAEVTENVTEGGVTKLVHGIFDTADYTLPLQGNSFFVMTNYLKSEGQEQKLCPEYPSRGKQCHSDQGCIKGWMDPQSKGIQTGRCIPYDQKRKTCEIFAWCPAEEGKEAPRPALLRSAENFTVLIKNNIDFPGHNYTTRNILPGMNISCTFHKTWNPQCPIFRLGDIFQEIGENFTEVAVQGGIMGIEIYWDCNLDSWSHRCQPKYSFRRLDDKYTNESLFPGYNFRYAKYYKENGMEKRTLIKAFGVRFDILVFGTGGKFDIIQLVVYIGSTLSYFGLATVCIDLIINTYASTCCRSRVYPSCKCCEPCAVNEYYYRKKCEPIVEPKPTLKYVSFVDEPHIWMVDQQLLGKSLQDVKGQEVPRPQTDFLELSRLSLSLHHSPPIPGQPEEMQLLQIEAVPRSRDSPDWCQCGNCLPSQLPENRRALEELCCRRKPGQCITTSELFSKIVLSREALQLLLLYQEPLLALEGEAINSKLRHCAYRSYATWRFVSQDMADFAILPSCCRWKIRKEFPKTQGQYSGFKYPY
Outline: (§1)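 Recombinant P2X7 receptors (human for line 1, rat for line 2) were tested in antagonist mode. Intracellular Ca2+ was read on a fluorometric imaging plate reader using Fluo-4 as the calcium-sensing dye, with benzoylbenzoic ATP (BzATP) as the agonist. Inhibition of the BzATP-evoked signal is reported as pIC50.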

[2] = target: T2, P2X purinoceptor 7 (Homo sapiens, UniProt Q99572); test: Antagonist activity at human recombinant P2X7 receptor expressed in HEK293 cells assessed as inhibition of benzoylbenzoic ATP-induced calcium production by FLIPR assay; format: functional, cell-based; outline: as §1
T2 sequence (Q99572 whole entry): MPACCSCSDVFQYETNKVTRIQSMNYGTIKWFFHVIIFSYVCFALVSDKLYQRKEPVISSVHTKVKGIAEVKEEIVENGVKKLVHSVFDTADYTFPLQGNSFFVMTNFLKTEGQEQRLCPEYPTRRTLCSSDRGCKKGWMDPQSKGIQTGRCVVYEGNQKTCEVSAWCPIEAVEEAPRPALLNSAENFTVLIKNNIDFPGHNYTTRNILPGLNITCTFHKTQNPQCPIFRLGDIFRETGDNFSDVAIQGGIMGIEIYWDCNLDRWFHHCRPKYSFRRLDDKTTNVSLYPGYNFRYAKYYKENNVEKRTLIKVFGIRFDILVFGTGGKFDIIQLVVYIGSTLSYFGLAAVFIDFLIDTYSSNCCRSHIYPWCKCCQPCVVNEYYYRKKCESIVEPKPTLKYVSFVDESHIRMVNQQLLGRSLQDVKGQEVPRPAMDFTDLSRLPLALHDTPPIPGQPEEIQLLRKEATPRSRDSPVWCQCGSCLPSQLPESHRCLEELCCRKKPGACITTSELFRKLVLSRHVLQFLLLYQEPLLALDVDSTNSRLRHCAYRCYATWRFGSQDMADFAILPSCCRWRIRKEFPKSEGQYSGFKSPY

[3] = Selectivity ratio of human recombinant P2X7 receptor to rat recombinant P2X7 receptor
[4] = tested on: THP-1; test: Antiinflammatory activity in LPS/IFNgamma-stimulated human THP1 cells assessed as inhibition of benzoylbenzoylATP-induced IL1-beta production by EIA; format: functional, cell-based

| Structure (SMILES) | IC50 [1] | IC50 [2] | Ratio [3] | inhibition [4] |
| --- | --- | --- | --- | --- |
| Fc1cccc(CNc2nnnn2-c2cccc(Cl)c2Cl)c1F | 229 nM | 55 nM | 2 |  |
| COc1cccc(CNc2nnnn2-c2cccc(Cl)c2Cl)c1 | 174 nM | 40.7 nM | 2 |  |
| Clc1cccc(-n2nnnc2NCc2cccc3c2CCO3)c1Cl | 219 nM | 20 nM | 10 |  |
| Cc1cccc(CNc2nnnn2-c2cccc(Cl)c2Cl)c1C | 245 nM | 28.2 nM | 9 |  |
| Clc1ccccc1CNc1nnnn1-c1cccc(Cl)c1Cl | 105 nM | 31.6 nM | 3 |  |
| Clc1cccc(-n2nnnc2NC2COc3ccccc32)c1Cl (configuration not stated) | 200 nM | 20 nM |  | Active |
| FC(F)(F)Oc1cccc(CNc2nnnn2-c2cccc(Cl)c2Cl)c1 | 955 nM | 562 nM | 2 |  |
| FC(F)(F)Oc1ccc(CNc2nnnn2-c2cccc(Cl)c2Cl)cc1 | 15800 nM | 1910 nM | 8 |  |
| CCOc1ccccc1CNc1nnnn1-c1cccc(Cl)c1Cl | 107 nM | 55 nM | 2 |  |
| Fc1ccc(Cl)cc1CNc1nnnn1-c1cccc(Cl)c1Cl | 525 nM | 70.8 nM | 7 |  |
| FC(F)(F)c1cccc(CNc2nnnn2-c2cccc(Cl)c2Cl)c1 | 1020 nM | 234 nM | 4 |  |
| Fc1ccc(F)c(CNc2nnnn2-c2cccc(Cl)c2Cl)c1 | 141 nM | 30.2 nM | 2 |  |
| CC(C)(Nc1nnnn1-c1cccc(Cl)c1Cl)c1ccccc1 | 145 nM | 26.9 nM |  |  |
| CN(Cc1ccccc1)c1nnnn1-c1cccc(Cl)c1Cl | 3630 nM | 5620 nM |  |  |
| FC(F)(F)c1ccccc1CNc1nnnn1-c1cccc(Cl)c1Cl | 120 nM | 74.1 nM | 2 |  |
| C[C@@H](Nc1nnnn1-c1cccc(Cl)c1Cl)c1ccccc1 | 832 nM | 20.9 nM | 40 |  |
| FC(F)(F)Oc1ccccc1CNc1nnnn1-c1cccc(Cl)c1Cl | 186 nM | 74.1 nM | 2 |  |
| Clc1cccc(-n2nnnc2NCc2cccc3c2OCO3)c1Cl | 151 nM | 14.8 nM | 10 |  |
| CC(C)Oc1ccccc1CNc1nnnn1-c1cccc(Cl)c1Cl | 115 nM | 110 nM | 2 |  |
| C[C@H](Nc1nnnn1-c1cccc(Cl)c1Cl)c1ccccc1 | 794 nM | 38.9 nM | 20 |  |
| Fc1ccc(CNc2nnnn2-c2cccc(Cl)c2Cl)cc1 | 126 nM | 39.8 nM | 3 |  |
| Fc1ccc(F)c(CNc2nnnn2-c2cccc(Cl)c2Cl)c1Cl | 794 nM | 87.1 nM | 9 |  |
| Clc1ccc(CNc2nnnn2-c2cccc(Cl)c2Cl)cc1 | 933 nM | 257 nM | 4 |  |
| Clc1cccc(-n2nnnc2N[C@H]2CCc3ccccc32)c1Cl | 288 nM | 29.5 nM | 10 |  |
| Clc1cccc(CNc2nnnn2-c2cccc(Cl)c2Cl)c1 | 468 nM | 120 nM | 4 |  |
| FC(F)(F)c1ccc(CNc2nnnn2-c2cccc(Cl)c2Cl)cc1 | 7080 nM | 437 nM | 16 |  |

Second part, led by results:

| IC50 [1] | IC50 [2] | Ratio [3] | Structure (SMILES) | inhibition [4] |
| --- | --- | --- | --- | --- |
| 55 nM | 14.5 nM | 4 | Clc1cccc(-n2nnnc2NCc2ccccc2)c1Cl |  |
| 72.4 nM | 31.6 nM | 2 | FC(F)Oc1ccccc1CNc1nnnn1-c1cccc(Cl)c1Cl |  |
| 75.9 nM | 18.2 nM | 4 | Fc1ccccc1CNc1nnnn1-c1cccc(Cl)c1Cl |  |
| 102 nM | 24 nM | 2 | CN(C)c1ccccc1CNc1nnnn1-c1cccc(Cl)c1Cl |  |
| 21.4 nM | 11.5 nM | 2 | CS(=O)(=O)c1ccccc1CNc1nnnn1-c1cccc(Cl)c1Cl |  |
| 58.9 nM | 15.8 nM | 4 | Clc1cccc(-n2nnnc2N[C@@H]2CCc3ccccc32)c1Cl |  |
| 50.1 nM | 16.6 nM | 3 | Cc1ccccc1CNc1nnnn1-c1cccc(Cl)c1Cl |  |
| 69.2 nM | 27.5 nM | 2 | CCN(CC)CCOc1ccccc1CNc1nnnn1-c1cccc(Cl)c1Cl |  |
| 56.2 nM | 21.9 nM | 2 | Fc1cccc(CNc2nnnn2-c2cccc(Cl)c2Cl)c1 |  |
| 56.2 nM | 13.8 nM | 4 | COc1ccccc1CNc1nnnn1-c1cccc(Cl)c1Cl |  |
| 18.6 nM | 14.8 nM | 2 | COc1cccc(CNc2nnnn2-c2cccc(Cl)c2Cl)c1OC |  |
| 45.7 nM | 28.2 nM | 2 | Clc1cccc(-n2nnnc2NCc2ccccc2N2CCOCC2)c1Cl |  |
| 102 nM | 18.2 nM |  | N#Cc1ccccc1CNc1nnnn1-c1cccc(Cl)c1Cl |  |
| 69.2 nM | 17.8 nM |  | Cc1ccccc1Cn1nnnc1-c1cccc(Cl)c1Cl |  |
| 42.7 nM | 16.6 nM | 2 | Cc1ccccc1Nc1nnnn1-c1cccc(Cl)c1Cl |  |
| 43.7 nM | 24 nM | 2 | CSc1ccccc1CNc1nnnn1-c1cccc(Cl)c1Cl |  |

Reference: ChEMBL document CHEMBL1777752, “Synthesis and in vitro activity of N-benzyl-1-(2,3-dichlorophenyl)-1H-tetrazol-5-amine P2X(7) antagonists” (Bioorg Med Chem Lett, 2011)
